Structures can show the parent of a compound that is named as a salt. Active and inactive are the calls of the source. The rule behind the calls is not given here.
Assays:
[1] = tested on: Klebsiella aerogenes; assay: Antimicrobial activity against Enterobacter aerogenes ATCC 13048 at 1 ug after 24 hrs by paper disc agar diffusion method; assay type: functional, organism-based
[2] = tested on: MCF-10A; assay: Cytotoxicity against human MCF10A cells after 72 hrs by MTT assay; assay type: functional, cell-based
How it was run: (§1)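 MTT viability assay on human cell lines, with values given as IC50. Lines used: gemcitabine-resistant pancreatic cancer G3K, breast adenocarcinoma MCF-7, its adriamycin-resistant subline MCF-7/Adr, triple-negative breast cancer MDA-MB-231, nontumorigenic breast epithelial MCF10A, non-small-cell lung cancer A549, and promyelocytic leukemia HL-60.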

[3] = tested on: MCF7; assay: Cytotoxicity against human MCF7 cells after 72 hrs by MTT assay; assay type: functional, cell-based; settings: MCF7, 72 h; how it was run: as §1
[4] = tested on: MDA-MB-231; assay: Cytotoxicity against human MDA-MB-231 cells after 72 hrs by MTT assay; assay type: functional, cell-based; settings: MDA-MB-231, 72 h
[5] = tested on: NCI/ADR-RES; assay: Cytotoxicity against human MCF7/ADR cells after 72 hrs by MTT assay; assay type: functional, cell-based; how it was run: as §1
[6] = tested on: Pseudomonas aeruginosa; assay: Antimicrobial activity against Pseudomonas aeruginosa ATCC 10145 at 1 ug after 24 hrs by paper disc agar diffusion method; assay type: functional, organism-based
[7] = tested on: Bacillus subtilis; assay: Antimicrobial activity against Bacillus subtilis ATCC 6051 at 1 ug after 24 hrs by paper disc agar diffusion method; assay type: functional, organism-based
[8] = tested on: Escherichia coli; assay: Antimicrobial activity against Escherichia coli ATCC 11775 at 1 ug after 24 hrs by paper disc agar diffusion method; assay type: functional, organism-based; settings: DSM 30083 = JCM 1649 = ATCC 11775
[9] = Cytotoxicity against human G3K cells after 72 hrs by MTT assay; assay type: functional, cell-based; how it was run: as §1
[10] = tested on: Candida albicans; assay: Antimicrobial activity against Candida albicans ATCC 10231 at 1 ug after 24 hrs by paper disc agar diffusion method; assay type: functional, organism-based
[11] = tested on: A549; assay: Cytotoxicity against human A549 cells after 72 hrs by MTT assay; assay type: functional, cell-based; settings: A549, 72 h; how it was run: as §1
[12] = tested on: HL-60; assay: Cytotoxicity against human HL60 cells after 72 hrs by MTT assay; assay type: functional, cell-based; settings: HL-60, 72 h; how it was run: as §1

Row | Structure (SMILES) | Activity [1] | IC50 [2] [µM] | IC50 [3] [µM] | IC50 [4] [µM] | IC50 [5] [µM] | Activity [6] | Activity [7] | Activity [8] | IC50 [9] [µM] | Activity [10] | IC50 [11] [µM] | IC50 [12] [µM]
1 | CC(C)=C/C=C\[C@H](C)[C@H]1CC[C@]2(C)C[C@@H]3C(C)=CC(=O)[C@H]3/C(C=O)=C\C[C@@H]12 | inactive | > 40 | 15.4 | 11.6 | 35.4 | inactive | inactive | inactive | 16.8 | inactive |  | 
2 | CO[C@H]1O[C@]2(OC)C[C@@](C)(O)[C@H]3C[C@@]4(C)CC[C@H]([C@@H](C)/C=C\C=C(C)C)[C@@H]4C/C=C/1[C@@H]32 | inactive | > 40 | 9.4 | 21.4 | 7.9 | inactive | inactive | inactive | > 20 | inactive |  | 
3 | CC(C)=C/C=C\[C@H](C)[C@H]1CC[C@]2(C)C[C@H]3[C@H](C(=O)C[C@@]3(C)O)/C(C)=C\C[C@@H]12 |  |  |  |  |  |  |  |  |  |  | 15.1 | 7
4 | COc1cccc2c1C(=O)c1c(O)c3c(c(O)c1C2=O)C[C@@](O)(C(=O)CO)C[C@@H]3O[C@H]1C[C@H](N)[C@H](O)[C@H](C)O1 [DOXORUBICIN HYDROCHLORIDE] |  | 0.2 | 0.1 |  | 2.9 |  |  |  | 45 |  |  | 
5 | CC(C)=C/C=C\[C@H](C)[C@H]1CC[C@]2(C)C[C@H]3[C@@H]4/C(=C\C[C@@H]12)C(=O)O[C@]4(O)C[C@@]3(C)O | inactive |  | > 40 | > 40 | > 40 | inactive | inactive | inactive | > 20 | inactive |  | 
6 | CC(C)=C/C=C\[C@H](C)[C@H]1CC[C@]2(C)C[C@H]3[C@@H]4/C(=C\C[C@@H]12)CO[C@@H]4C[C@@]3(C)O |  |  | > 40 | > 40 | > 40 |  |  |  | > 20 |  |  | 
7 | CO[C@H]1C[C@H]2[C@@H]([C@@H](C)/C=C\C=C(C)C)CC[C@]2(C)C[C@H]2[C@H]3C1=CO[C@H]3C[C@@]2(C)O |  |  | > 40 | > 40 | > 40 |  |  |  | > 20 |  |  | 
8 | CC(C)=C/C=C\[C@H](C)[C@H]1CC[C@]2(C)C[C@H]3[C@H]4/C(=C\C[C@@H]12)C(=O)O[C@H]4C[C@@]3(C)O | inactive |  | > 40 | > 40 | > 40 | inactive | inactive | inactive | > 20 | inactive | > 50 | > 50
9 | CC(C)=C/C=C\[C@H](C)[C@H]1CC[C@]2(C)CC3=C(C(=O)C[C@H]3C)/C(C=O)=C\C[C@@H]12 |  |  | > 40 | 39.8 | > 40 |  |  |  | > 20 |  |  | 
10 | CC(C)=C/C=C\[C@H](C)[C@H]1CC[C@]2(C)C[C@H]3[C@H](C(=O)C[C@@]3(C)O)/C(C=O)=C\C[C@@H]12 |  | 8.4 | 5.1 | 5.9 | 4.1 |  |  |  | > 20 |  |  | 
11 | CC1=CC(=O)[C@H]2/C(C=O)=C\C[C@H]3[C@@H]([C@@H](C)/C=C\[C@@H](O)C(C)(C)O)CC[C@]3(C)C[C@H]12 |  |  |  |  |  |  |  |  |  |  | 33.8 | 7.2
12 | CC(C)=C/C=C\[C@H](C)[C@H]1CC[C@]2(C)C[C@H]3[C@@H](C(=O)C[C@@]3(C)O)/C(C=O)=C\C[C@@H]12 | inactive | > 40 | 12.8 | 4.1 | 26.1 | inactive | inactive | inactive | 6.8 | inactive |  | 
13 | CC(C)=C/C=C\[C@H](C)[C@H]1CC[C@]2(C)C[C@@H]3C(C)=CC(=O)[C@@H]3/C(C=O)=C\C[C@@H]12 |  | > 40 | 22.9 | 14.1 | 34.6 |  |  |  | 9.5 |  |  | 
14 | CC(C)=C/C=C\[C@H](C)[C@H]1CC[C@]2(C)CC3=C(C(=O)C[C@H]3C)/C(CO)=C\C[C@@H]12 |  |  | > 40 | > 40 | > 40 |  |  |  | > 20 |  |  | 
15 | CC(C)=C/C=C\[C@H](C)[C@H]1CC[C@]2(C)C[C@@H]3C(C)=CC(=O)[C@H]3/C(CO)=C\C[C@@H]12 | inactive |  | > 40 | > 20 | > 40 | inactive | inactive | inactive | 1.9 | inactive | > 50 | > 50
16 | CO[C@@H]1O[C@]2(OC)C[C@@](C)(O)[C@H]3C[C@@]4(C)CC[C@H]([C@@H](C)/C=C\C=C(C)C)[C@@H]4C/C=C/1[C@@H]32 | inactive | > 40 | 13.2 | 18.5 | 5.4 | inactive | inactive | inactive | 19.1 | inactive |  | 
17 | CO[C@@H]1O[C@@]2(OC)C[C@@](C)(O)[C@H]3C[C@@]4(C)CC[C@H]([C@@H](C)/C=C\C=C(C)C)[C@@H]4C/C=C/1[C@H]32 | inactive |  |  |  |  | inactive | inactive | inactive |  | inactive | 0.6 | 0.8
18 | CO[C@H]1O[C@@]2(OC)C[C@@](C)(O)[C@H]3C[C@@]4(C)CC[C@H]([C@@H](C)/C=C\C=C(C)C)[C@@H]4C/C=C/1[C@H]32 [OPHIOBOLIN O] | inactive |  |  |  |  | inactive | inactive | inactive |  | inactive | 2.4 | 1.7
